Many of the other results were omitted from the sample, so hits are more common in it than they were.
YB-1 expression – inhibitors of YB-1 gene expression, primary screen, cell-based, fluorescence; U2OS, qRT-PCR YB-1 vs CDIP delta delta Cp, 16 h; hits give high values; zero = DMSO, each unit about twofold; delta delta Cp (YB-1 minus CDIP) (concentration not given with the values); actives 0.37% (n = 30,000);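 active means delta delta Cp rounded down to an integer at or above 3, about 3 SD of DMSO wells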;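 further: higher means less YB-1 transcript or more CDIP transcript relative to DMSO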
T cruzi intra – inhibitors of intracellular Trypanosoma cruzi, primary screen, cell-based, plate reader, single point, set 2 | intracellular Trypanosoma cruzi in host cells | activity score (inhibition), % at 5.01 µM | actives 4.9% (n = 22,000); in the data active means activity score above about 55%;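 further: parasites and compound incubated about four days before reading; 0% = median of neutral control wells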
INS-1E rescue – protection of INS-1E cells from cytokine death, primary screen, ATP luminescence, single point. INS-1E cytokine-induced death, 48 h; normalised: neutral wells 0, positive control 100. protection from cytokine-induced ATP loss, % at 10 µM. actives 0.1% (n = 20,000). AID 488910, 2010;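 active means mean replicate protection from cytokine-induced ATP loss at least 50% and at least 75% of replicates each reaching 50%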
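Material: INS-1E rat cells; Quantity: 8000 cells/well; Buffer or medium: phenol-red-free RPMI with 5% fetal bovine serum; Probe or stimulus: cytokine cocktail of IFN-γ, TNF-α and IL-1β; Compound dosing: single test concentration per compound, delivered by pin transfer; Incubation: 48 h co-treatment, 10 min post-lysis read; Signal: CellTiter-Glo luminescence.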
Numbers without * were called inactive; . = no result shown.

SMILES	YB-1 expression	T cruzi intra	INS-1E rescue
Cc1noc(C)c1NC(=O)Nc1ccc2c(c1)CC(=O)N([C@H](C)CO)C[C@@H](C)[C@@H](CN(C)S(C)(=O)=O)O2	.	-11.7	9.1
COc1ccc(NC(=O)Nc2ccc3c(c2)C(=O)N([C@H](C)CO)C[C@H](C)[C@H](CN(C)Cc2ccc(C(F)(F)F)cc2)OCCCC[C@@H](C)O3)cc1	0.124	71.4*	-4.0
C[C@@H]1CCCCO[C@H](CN(C)Cc2ccc(Cl)c(Cl)c2)[C@@H](C)CN([C@H](C)CO)C(=O)c2cc(NC(=O)Cc3ccccc3)ccc2O1	0.257	8.0	-6.9
COC(=O)C1(Cc2ccc(O)cc2)OC(=O)C(OC)=C1c1ccc(O)cc1 (stereo not given)	4.35*	.	.
Cc1ccc(S(=O)(=O)N(C)C[C@H]2Oc3ccc(NS(=O)(=O)c4ccccc4)cc3CC(=O)N([C@H](C)CO)C[C@H]2C)cc1	-0.0152	66.6*	1.3
Cc1noc(C)c1S(=O)(=O)Nc1ccc2c(c1)CC(=O)N([C@@H](C)CO)C[C@H](C)[C@@H](CN(C)Cc1ccc(-c3ccccc3)cc1)O2	-0.232	66.2*	-3.5
COC(=O)C1(Cc2ccc(O)c(CC=C(C)C)c2)OC(=O)C(OC)=C1c1ccc(O)c(O)c1 (stereo not given)	0.206	.	.
C[C@H](CO)N1C[C@H](C)[C@H](CN(C)Cc2cccc(C(F)(F)F)c2)Oc2ncc(-c3cccc(F)c3)cc2C1=O	0.115	65.1*	.
COc1ccc(S(=O)(=O)Nc2ccc3c(c2)CC(=O)N([C@@H](C)CO)C[C@@H](C)[C@@H](CN(C)S(=O)(=O)c2ccc(Cl)cc2)O3)cc1	-0.334	60.4*	7.2
C[C@@H]1CN([C@@H](C)CO)C(=O)c2cccc(NC(=O)C3CC3)c2O[C@H]1CN(C)Cc1ccncc1	0.296	8.0	4.2
C[C@@H]1CN([C@H](C)CO)C(=O)Cc2cc(NC(=O)CCC(F)(F)F)ccc2O[C@H]1CN(C)S(=O)(=O)c1cn(C)cn1	-0.116	-7.1	5.0
C[C@H]1CN([C@@H](C)CO)C(=O)Cc2cc(NC(=O)Cc3cn(C)c4ccccc34)ccc2O[C@@H]1CN(C)C(=O)Nc1ccc(C(F)(F)F)cc1	0.0169	-16.5	4.0
C[C@H](CO)N1C[C@H](C)[C@H](CN(C)Cc2ccc(Cl)c(Cl)c2)Oc2c(NC(=O)CCCCCC(=O)Nc3ccccc3N)cccc2C1=O	-0.0691	65.9*	14.8
C[C@H](CO)N1C[C@H](C)[C@H](CN(C)S(=O)(=O)c2cccc(F)c2)Oc2ncc(Br)cc2C1=O	-0.153	20.4	.
C[C@H](CO)N1C[C@H](C)[C@H](CN(C)S(=O)(=O)c2cn(C)cn2)Oc2ccc(NS(C)(=O)=O)cc2CC1=O	0.0851	-11.9	6.4
C[C@@H]1CCCCO[C@@H](CN(C)Cc2ccc(Cl)c(Cl)c2)[C@@H](C)CN([C@H](C)CO)C(=O)c2cc(NC(=O)Cc3ccccc3)ccc2O1	0.361	64.0*	-44.8
COC(=O)CCCCCCC(=O)N/N=C/c1ccoc1	0.367	-5.4	-1.3
C[C@H]1CN([C@@H](C)CO)C(=O)c2cc(NC(=O)Cn3cnnn3)ccc2O[C@H]1CN(C)Cc1ccc(C(=O)Nc2ccccc2N)cc1	-0.091	-12.2	2.3
Cc1noc(C)c1S(=O)(=O)Nc1ccc2c(c1)CC(=O)N([C@@H](C)CO)C[C@H](C)[C@@H](CN(C)Cc1ccccc1)O2	-0.313	26.6	2.4
Cc1noc(C)c1S(=O)(=O)N(C)C[C@@H]1Oc2c(NS(C)(=O)=O)cccc2C(=O)N([C@@H](C)CO)C[C@H]1C	0.164	-26.2	-0.7
COc1ccc(S(=O)(=O)N(C)C[C@H]2Oc3ccc(NS(=O)(=O)c4ccc(Cl)cc4)cc3CC(=O)N([C@H](C)CO)C[C@H]2C)cc1	0.694	67.3*	-8.0
C[C@@H]1CN([C@@H](C)CO)C(=O)CCCn2nncc2CO[C@@H]1CN(C)Cc1ccc2c(c1)OCO2	0.0399	-17.1	.
C[C@@H]1CN([C@H](C)CO)C(=O)Cc2cc(NS(=O)(=O)c3ccc(Cl)cc3)ccc2O[C@H]1CN(C)Cc1ccc(Cl)c(Cl)c1	0.152	65.4*	5.1
Cc1ccc(S(=O)(=O)Nc2ccc3c(c2)CC(=O)N([C@H](C)CO)C[C@H](C)[C@H](CN(C)Cc2ccccc2)O3)cc1	-0.233	41.5	-9.0
Cc1noc(C)c1NC(=O)Nc1ccc2c(c1)CC(=O)N([C@@H](C)CO)C[C@H](C)[C@H](CN(C)Cc1ccc(C(=O)Nc3ccccc3N)cc1)O2	-0.0246	7.8	-14.4
SMILES	YB-1 expression	T cruzi intra	INS-1E rescue
C[C@@H]1CN([C@@H](C)CO)C(=O)Cc2cc(NS(=O)(=O)c3ccc(Cl)cc3)ccc2O[C@@H]1CN(C)Cc1ccc(-c2ccccc2)cc1	0.104	34.4	5.4
Cc1cc(C(=O)Nc2cccc3c2O[C@H](CN(C)S(=O)(=O)c2cccs2)[C@H](C)CN([C@@H](C)CO)C3=O)n(C)n1	20.1*	8.3	-1.9
C[C@H]1CN([C@@H](C)CO)C(=O)c2cccc(NC(=O)c3nc4ccccc4s3)c2O[C@H]1CN(C)Cc1ccc(Oc2ccccc2)cc1	-0.153	68.3*	-24.4
CCCC(O)c1ccc(C)cc1CCCCCC(=O)O (stereo not given)	-0.328	.	.
C[C@H]1CN([C@@H](C)CO)C(=O)c2cccc(NC(=O)Nc3ccccc3)c2O[C@@H]1CN(C)Cc1ccc(Oc2ccccc2)cc1	-0.342	33.8	-26.6
C[C@H]1CN([C@@H](C)CO)C(=O)c2cccc(NC(=O)c3nc4ccccc4s3)c2O[C@@H]1CN(C)S(=O)(=O)c1cccs1	0.198	25.0	-7.7
C[C@@H]1CN([C@H](C)CO)C(=O)c2cccc(NC(=O)CCCCCC(=O)Nc3ccccc3N)c2O[C@@H]1CN(C)Cc1ccc(Oc2ccccc2)cc1	-0.246	15.0	16.7
CSc1sc(C(=O)O)c2c1S(=O)(=O)N(C)c1ccccc1-2	-0.265	.	.
C[C@H](CO)N1C[C@H](C)[C@H](CN(C)Cc2ccc(Oc3ccccc3)cc2)Oc2c(NC(=O)c3nc4ccccc4s3)cccc2C1=O	0.251	59.2*	-30.8
C[C@@H]1CN([C@@H](C)CO)C(=O)c2cccc(NC(=O)CCCCCC(=O)Nc3ccccc3N)c2O[C@@H]1CN(C)Cc1ccc(Oc2ccccc2)cc1	-0.161	59.0*	13.7
COc1ccc(S(=O)(=O)Nc2cccc3c2O[C@@H](CN(C)Cc2ccc4c(c2)OCO4)[C@@H](C)CN([C@H](C)CO)C3=O)cc1	-0.00715	7.3	-3.0
C[C@@H]1CN([C@@H](C)CO)C(=O)Cc2cc(NC(=O)Nc3ccc(C(F)(F)F)cc3)ccc2O[C@@H]1CN(C)Cc1ccc2c(c1)OCO2	0.0547	58.3*	-34.6
C[C@H](CO)N1C[C@H](C)[C@@H](CN(C)Cc2ccccc2)Oc2c(NC(=O)c3ccncc3)cccc2C1=O	-0.147	79.2*	-6.5
C[C@H](CO)N1C[C@H](C)[C@@H](CN(C)Cc2ccc(Oc3ccccc3)cc2)Oc2c(NC(=O)Nc3ccccc3)cccc2C1=O	0.0895	77.8*	-46.4
